Test results: publication PMC2886848 (Science (New York, N.Y.), 2009)
“Also recorded” adds a separate entry of the source. Blank lines part the entries; values can stand above or below the molecule they belong to.

Key:
[1] = tested on: procaspase-7; test: procaspase-7 activation, fluorogenic Ac-DEVD-AFC activity assay; assay type: biochemical; details: procaspase-7 100 nM; 1 nM granzyme B, 25 μM 1541 or 100 μM PAC-1
Method in brief: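 Procaspase-7 (100 nM) was incubated at 37 °C with 1 nM granzyme B, DMSO, 100 μM reference procaspase activator or 25 μM test compound. Activity was sampled every 20 minutes by adding fluorogenic substrate Ac-DEVD-AFC.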

[2] = molecular target: T1, procaspase-6 (Homo sapiens, UniProt P55212); test: procaspase-6 activation, fluorogenic Ac-VEID-AFC activity assay; assay type: biochemical
T1 sequence (P55212 1-293): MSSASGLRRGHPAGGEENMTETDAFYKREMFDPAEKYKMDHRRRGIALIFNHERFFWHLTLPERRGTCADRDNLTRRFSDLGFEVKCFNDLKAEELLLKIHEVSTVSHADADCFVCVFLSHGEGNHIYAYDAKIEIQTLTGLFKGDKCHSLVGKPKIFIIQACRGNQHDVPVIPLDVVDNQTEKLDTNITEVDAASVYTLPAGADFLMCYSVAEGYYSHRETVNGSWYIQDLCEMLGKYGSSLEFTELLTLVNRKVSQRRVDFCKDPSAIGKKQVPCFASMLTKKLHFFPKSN

[3] = molecular target: T2, procaspase-3 (Homo sapiens, UniProt P42574); test: procaspase-3 autoproteolytic activation, fluorogenic Ac-DEVD-AFC activity assay; assay type: biochemical
T2 sequence (P42574 1-277): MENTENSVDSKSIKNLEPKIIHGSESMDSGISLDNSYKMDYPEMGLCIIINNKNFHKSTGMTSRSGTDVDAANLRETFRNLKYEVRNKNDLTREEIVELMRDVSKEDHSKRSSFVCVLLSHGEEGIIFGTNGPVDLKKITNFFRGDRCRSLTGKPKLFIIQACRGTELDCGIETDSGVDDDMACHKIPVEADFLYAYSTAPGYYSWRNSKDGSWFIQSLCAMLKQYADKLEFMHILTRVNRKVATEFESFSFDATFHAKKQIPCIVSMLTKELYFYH

[4] = molecular target: T2, procaspase-3; details: caused through chelation of inhibitory zinc ion in some assay buffers; cited from earlier work
[5] = tested on: BT549 cells; test: time course of cell viability in BT549 cells; assay type: cell-based; details: 25 μM 1541, 1541C, 1541D; 1 μM STS; 100 μM etoposide; 1541 and STS after 4 hours
Method in brief: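 p53-deficient BT549 breast cancer cells (2,000) were exposed to 25 μM test compound or either of two analogs, 1 μM staurosporine, 100 μM etoposide or DMSO (final 0.5%). Cell viability was assayed at 2, 4, 6, 8, 12 and 24 h.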

[6] = tested on: wild type (A3) Jurkat cells; test: cell viability of wild type; assay type: cell-based, human; details: 25 μM 1541, 1 μM STS, 100 ng/ml FasL
Method in brief: (§1)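 Wild-type (A3) and caspase-8-deficient (I9.2) human Jurkat cells (100,000 cells) were exposed to 25 μM test compound, 1 μM staurosporine or 100 ng/ml FasL. Cell viability was assayed every 2 hours.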

[7] = tested on: BT549 cells; test: cytochrome C release in cytoplasmic extracts of BT549 cells; assay type: cell-based; details: 25 μM 1541, 1 μM STS, harvested every 3 hours
[8] = tested on: BT549 cells; test: time course of DEVDase activity in BT549 cells; assay type: cell-based; details: 25 μM 1541, 1 μM STS
Method in brief: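 p53-deficient BT549 breast cancer cells (2,000) were treated with 25 μM test compound or analogs, 1 μM staurosporine, 100 μM etoposide or DMSO (final 0.5%). Executioner caspase (DEVDase) activity was measured at 2, 4, 6, 8, 12 and 24 h.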

[9] = tested on: wild type murine embryonic fibroblasts (MEF); test: histone ELISA apoptosis assay in wild type MEFs; assay type: cell-based; details: 1 μM STS, 25 μM 1541, 12 hours
Method in brief: (§2)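 Wild-type and Bak−/−/Bax−/− double-knockout murine embryonic fibroblasts (5,000 cells) were treated at 37 °C with 1 μM staurosporine, 25 μM test compound or DMSO (final 0.5%). Apoptosis was measured after 12 h by histone sandwich ELISA on lysates, which detects histone solubilisation from DNA fragmentation.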

[10] = tested on: caspase-8 deficient Jurkat cells (I9.2); test: cell viability of caspase-8 deficient; assay type: cell-based, human; details: 25 μM 1541, 1 μM STS, 100 ng/ml FasL
Method in brief: as §1

[11] = tested on: Bak−/−/Bax−/− double knockout (DKO MEFs); test: histone ELISA apoptosis assay in Bak−/−/Bax−/− DKO MEFs; assay type: cell-based, murine; details: 1 μM STS, 25 μM 1541, 12 hours
Method in brief: as §2

[12] = tested on: BT549 cells; test: protection against 1541-induced apoptosis with caspase inhibitors in BT549 cells; assay type: cell-based; details: preincubation with inhibitor 0.78 to 100 μM, then 25 μM 1541, 24 hours
Method in brief: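 BT549 cells (2,500) were preincubated overnight with Biotin-DEVD-FMK (caspase-3/-7 inhibitor) or Biotin-VAD-FMK (pan-caspase inhibitor) at 0.78 to 100 μM. Cells were then switched to fresh medium containing 25 μM test compound plus the same inhibitor concentration. Viability was assayed after 24 h at 37 °C.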

[13] = tested on: procaspase-3 mutants (S198A, T199A and S205A); test: activation of procaspase-3 alanine mutants; assay type: biochemical; details: 5 hours, 25 μM 1541 or 1 nM granzyme B, 37 °C
Method in brief: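 Wild-type procaspase-3 and active-site alanine mutants (S198A, T199A, S205A), chosen by alanine scanning near the active site, were incubated 5 h at 37 °C with 25 μM test compound, 1 nM granzyme B or DMSO. Activation was sampled by kinetic assays started with fluorogenic substrate Ac-DEVD-AFC.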

[14] = tested on: C163A procaspase-3; test: cleavage of inactive C163A procaspase-3 by granzyme B; assay type: biochemical; details: C163A 250 nM, granzyme B 0.5 nM, alone or with 1541 25 μM
[15] = molecular target: T1, procaspase-6; details: cited from earlier work

Molecule: C=CCc1cccc(/C=N/NC(=O)CN2CCN(Cc3ccccc3)CC2)c1O [PAC-1]
activation of procaspase-7 (in words) [1]: no detectable increase in activity or self-proteolysis
activation of procaspase-6 (in words) [2]: no detectable increase in activity or self-proteolysis
activation of procaspase-3 (in words) [3]: no detectable increase in activity or self-proteolysis
activation of procaspase-3 seen for PAC-1 [4]: ~ 2 fold

Molecule: CN[C@@H]1C[C@H]2O[C@@](C)([C@@H]1OC)n1c3ccccc3c3c4c(c5c6ccccc6n2c5c31)C(=O)NC4 [STS, staurosporine]
induction of apoptosis / cell death in BT549 (in words) [5]: near complete apoptosis
apoptosis in wild type Jurkat cells (in words) [6]: comparable to 1541
mitochondrial cytochrome C release (in words) [7]: much greater and more rapid mitochondrial cytochrome C release
DEVDase activity in BT549 (in words) [8]: significantly higher
time of peak DEVDase activity [8]: 8 h
apoptosis in wild type MEFs (in words) [9]: susceptible
apoptosis in caspase-8 deficient Jurkat cells (in words) [10]: somewhat slower
apoptosis in DKO MEFs (in words) [11]: completely resistant

Molecule: COc1cc([C@@H]2c3cc4c(cc3[C@@H](O[C@@H]3O[C@@H]5CO[C@@H](C)O[C@H]5[C@H](O)[C@H]3O)[C@H]3COC(=O)[C@H]23)OCO4)cc(OC)c1O [etoposide]
induction of apoptosis / cell death in BT549 (in words) [5]: much slower apoptosis

Molecule: DEVD-FMK
block of 1541-induced apoptosis (in words) [12]: completely blocked apoptosis

cleavage of C163A procaspase-3 after 30 minutes [14]: ~ 10%
cleavage of C163A procaspase-3 after 60 minutes [14]: 20%
activation of procaspase-7 (in words) [1]: robustly activated and fully processed
time to full activation of the zymogen ([3]; 1 nM granzyme B, procaspase-3 100 nM): ≤ 90 min
Molecule: granzyme B: a natural proteolytic activator of procaspase-3
activation of S198A, T199A and S205A procaspase-3 (in words) [13]: efficiently activated; also recorded: wild type activity
activation of procaspase-6 by granzyme B (in words) [15]: resistant

B1: FasL: a specific inducer of the extrinsic pathway (protein, UniProt P48023 130-281, looked up)
Tumor necrosis factor ligand …: QIGHPSPPPEKKELRKVAHLTGKSNSRSMPLEWEDTYGIVLLSGVKYKKGGLVINETGLYFVYSKVYFRGQSCNNLPLSHKVYMRNSKYPQDLVMMEGKMMSYCTTGQMWARSSYLGAVFNLTSADHLYVNVSELSLVNFEESQTFFGLYKL
apoptosis in wild type Jurkat cells (in words) [6]: active
apoptosis in caspase-8 deficient Jurkat cells (in words) [10]: not in caspase-8 deficient cells
